Laboratory results from ChEMBL document CHEMBL1149311, “Synthesis and antitumor activity of methyltriazene prodrugs simultaneously releasing DNA-methylating agents and the antiresistance drug O(6)-benzylguanine” (J Med Chem, 2004).

Key:
[1] = tested on: OVCAR-4; assay: Antitumor activity against human OVCAR4 cells; format: functional
Method in brief: (§1)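 Tested in the NCI in vitro disease-oriented human tumor cell screen. The endpoints are IC50 (molar concentration giving 50% growth inhibition), TGI (total growth inhibition) and LC50 (50% net cell death). The maximal concentration tested was 100 μM. Subpanel values are means of several individual cell lines.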

[2] = tested on: NCI; assay: Antitumor activity against NCI human melanoma cell line panel; format: functional, cell-based; method in brief: as §1
[3] = tested on: DU-145; assay: Antitumor activity against human DU145 cells; format: functional; method in brief: as §1
[4] = tested on: SK-MEL-5; assay: Antitumor activity against human SK-MEL-5 cells; format: functional; method in brief: as §1
[5] = tested on: EKVX; assay: Antitumor activity against human EKVX cells; format: functional; method in brief: as §1
[6] = tested on: UACC-257; assay: Antitumor activity against human UACC257 cells; format: functional
Method in brief: (§2)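 NCI in vitro disease-oriented tumour cell line screen. Read-outs are IC50 (molar concentration giving 50% growth inhibition), TGI (molar concentration giving total inhibition of net growth) and LC50 (molar concentration giving 50% net cell death). The maximal concentration tested was 100 μM.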

[7] = tested on: SK-MEL-2; assay: Antitumor activity against human SK-MEL-2 cells; format: functional; method in brief: as §1
[8] = tested on: NCI-H460; assay: Antitumor activity against human NCI-H460 cells; format: functional; method in brief: as §1
[9] = tested on: U-251; assay: Antitumor activity against human U251 cells; format: functional; method in brief: as §2
[10] = tested on: KM12; assay: Antitumor activity against human KM12 cells; format: functional; method in brief: as §1
[11] = tested on: Hs-578T; assay: Antitumor activity against human HS578T cells; format: functional; settings: Homo sapiens, Hs-578T; method in brief: as §1
[12] = tested on: UACC-62; assay: Antitumor activity against human UACC62 cells; format: functional; method in brief: as §2
[13] = tested on: SF-539; assay: Antitumor activity against human SF539 cells; format: functional; method in brief: as §1
[14] = tested on: A549; assay: Antitumor activity against human A549 cells; format: functional; method in brief: as §1
[15] = tested on: SK-OV-3; assay: Antitumor activity against human SKOV3 cells; format: functional; method in brief: as §1
[16] = tested on: SNB-19; assay: Antitumor activity against human SNB19 cells; format: functional; method in brief: as §1
[17] = tested on: NCI-H322M; assay: Antitumor activity against human NCI-H322M cells; format: functional; method in brief: as §1
[18] = tested on: SNB-75; assay: Antitumor activity against human SNB75 cells; format: functional; method in brief: as §2
[19] = tested on: IGROV-1; assay: Antitumor activity against human IGROV1 cells; format: functional; method in brief: as §1
[20] = tested on: RPMI-8226; assay: Antitumor activity against human RPMI8226 cells; format: functional; method in brief: as §1
[21] = tested on: TK-10; assay: Antitumor activity against human TK10 cells; format: functional; method in brief: as §2
[22] = tested on: NCI; assay: Antitumor activity against human NCI leukemia cell line panel; format: functional, cell-based; method in brief: as §1
[23] = tested on: HCT-116; assay: Antitumor activity against human HCT116 cells; format: functional; method in brief: as §1
[24] = tested on: UO-31; assay: Antitumor activity against human UO31 cells; format: functional; method in brief: as §2
[25] = tested on: OVCAR-5; assay: Antitumor activity against human OVCAR5 cells; format: functional; method in brief: as §1
[26] = tested on: SW-620; assay: Antitumor activity against human SW620 cells; format: functional; method in brief: as §2
[27] = tested on: SF-268; assay: Antitumor activity against human SF268 cells; format: functional; method in brief: as §1
[28] = tested on: BT-549; assay: Antitumor activity against human BT549 cells; format: functional; method in brief: as §1
[29] = tested on: NCI; assay: Antitumor activity against human NCI breast cancer cell line panel; format: functional, cell-based; method in brief: as §1
[30] = tested on: NCI; assay: Antitumor activity against human NCI CNS cancer cell line panel; format: functional, cell-based; method in brief: as §1
[31] = tested on: SK-MEL-28; assay: Antitumor activity against human SK-MEL-28 cells; format: functional; method in brief: as §1
[32] = tested on: NCI-H23; assay: Antitumor activity against human NCI-H23 cells; format: functional; method in brief: as §1
[33] = tested on: OVCAR-3; assay: Antitumor activity against human OVCAR-3 cells; format: functional; method in brief: as §1
[34] = Antitumor activity against human LOX IMV1 cells; format: functional, cell-based; method in brief: as §1
[35] = tested on: PC-3; assay: Antitumor activity against human PC3 cells; format: functional; method in brief: as §1
[36] = tested on: K562; assay: Antitumor activity against human K562 cells; format: functional; method in brief: as §1
[37] = tested on: 786-0; assay: Antitumor activity against human 786-0 cells; format: functional; method in brief: as §1
[38] = tested on: NCI; assay: Antitumor activity against human NCI prostate cancer cell line panel; format: functional, cell-based; method in brief: as §1
[39] = tested on: OVCAR-8; assay: Antitumor activity against human OVCAR8 cells; format: functional; method in brief: as §1
[40] = tested on: HL-60; assay: Antitumor activity against human HL60 cells; format: functional; method in brief: as §1
[41] = tested on: COLO 205; assay: Antitumor activity against human COLO 205 cells; format: functional; method in brief: as §1
[42] = read-out: Log LC50 (the source's name) (converted)
[43] = read-out: LC50 (the source's name)

CN(/N=N/c1nc(OCc2ccccc2)c2nc[nH]c2n1)C(=O)Oc1ccc([N+](=O)[O-])cc1
GI50 [1]: 22.9 µM
CC50 [1, 42]: > 50.1 µM
TGI ([1]; read-out: Log TGI (converted)): > 50.1 µM
IC50 [2]: 8 µM
TGI [2]: 23 µM
CC50 [2, 43]: 40 µM
GI50 [3]: 9.12 µM
CC50 [3, 42]: 42.7 µM
TGI ([3]; read-out: Log TGI (converted)): 19.5 µM
GI50 [4]: 6.92 µM
CC50 [4, 42]: 38.9 µM
TGI ([4]; read-out: Log TGI (converted)): 16.2 µM
GI50 [5]: 11.5 µM
CC50 [5, 42]: > 50.1 µM
TGI ([5]; read-out: Log TGI (converted)): 36.3 µM
GI50 [6]: 38.9 µM
CC50 [6, 42]: > 50.1 µM
TGI ([6]; read-out: Log TGI (converted)): > 50.1 µM
GI50 [7]: 12 µM
CC50 [7, 42]: > 50.1 µM
TGI ([7]; read-out: Log TGI (converted)): 28.2 µM
GI50 [8]: 6.76 µM
CC50 [8, 42]: > 50.1 µM
TGI ([8]; read-out: Log TGI (converted)): 31.6 µM
GI50 [9]: 7.59 µM
CC50 [9, 42]: 31.6 µM
TGI ([9]; read-out: Log TGI (converted)): 15.1 µM
GI50 [10]: 8.51 µM
CC50 [10, 42]: 41.7 µM
TGI ([10]; read-out: Log TGI (converted)): 18.6 µM
GI50 [11]: 8.71 µM
CC50 [11, 42]: > 50.1 µM
TGI ([11]; read-out: Log TGI (converted)): 29.5 µM
GI50 [12]: 7.59 µM
CC50 [12, 42]: 30.9 µM
TGI ([12]; read-out: Log TGI (converted)): 15.1 µM
GI50 [13]: 9.77 µM
CC50 [13, 42]: > 50.1 µM
TGI ([13]; read-out: Log TGI (converted)): 28.8 µM
GI50 [14]: 12 µM
CC50 [14, 42]: 50.1 µM
TGI ([14]; read-out: Log TGI (converted)): 31.6 µM
GI50 [15]: 10.5 µM
CC50 [15, 42]: > 50.1 µM
TGI ([15]; read-out: Log TGI (converted)): 28.8 µM
GI50 [16]: 9.55 µM
LC50 [16]: > 50.1 µM
TGI ([16]; read-out: Log TGI (converted)): 28.2 µM
GI50 [17]: 9.33 µM
CC50 [17, 42]: 45.7 µM
TGI ([17]; read-out: Log TGI (converted)): 20.9 µM
CC50 [18, 42]: > 50.1 µM
TGI ([18]; read-out: Log TGI (converted)): > 50.1 µM
GI50 [19]: 12.3 µM
CC50 [19, 42]: > 50.1 µM
TGI ([19]; read-out: Log TGI (converted)): 30.9 µM
GI50 [20]: 9.12 µM
CC50 [20, 42]: > 50.1 µM
TGI ([20]; read-out: Log TGI (converted)): > 50.1 µM
GI50 [21]: 12 µM
CC50 [21, 42]: > 50.1 µM
TGI ([21]; read-out: Log TGI (converted)): 33.9 µM
IC50 [22]: 14 µM
TGI [22]: 50 µM
CC50 [22, 43]: 50 µM
GI50 [23]: 8.71 µM
CC50 [23, 42]: 29.5 µM
TGI ([23]; read-out: Log TGI (converted)): 15.8 µM
GI50 [24]: 6.61 µM
CC50 [24, 42]: 29.5 µM
TGI ([24]; read-out: Log TGI (converted)): 13.8 µM
GI50 [25]: 11.5 µM
CC50 [25, 42]: > 50.1 µM
TGI ([25]; read-out: Log TGI (converted)): > 50.1 µM
GI50 [26]: 9.12 µM
CC50 [26, 42]: > 50.1 µM
TGI ([26]; read-out: Log TGI (converted)): 26.3 µM
GI50 [27]: 9.33 µM
CC50 [27, 42]: > 50.1 µM
TGI ([27]; read-out: Log TGI (converted)): 29.5 µM
GI50 [28]: 7.41 µM
CC50 [28, 42]: > 50.1 µM
TGI ([28]; read-out: Log TGI (converted)): 20.4 µM
IC50 [29]: 10 µM
TGI [29]: 30 µM
CC50 [29, 43]: 50 µM
IC50 [30]: 9 µM
TGI [30]: 30 µM
CC50 [30, 43]: 47 µM
GI50 [31]: 12.3 µM
CC50 [31, 42]: > 50.1 µM
TGI ([31]; read-out: Log TGI (converted)): > 50.1 µM
GI50 [32]: 8.51 µM
LC50 (50% net cell kill) [32]: 32.4 µM
TGI ([32]; read-out: Log TGI (converted)): 16.2 µM
GI50 [33]: 9.55 µM
LC50 [33]: > 50.1 µM
TGI ([33]; read-out: Log TGI (converted)): 24.5 µM
GI50 [34]: 1.15 µM
IC50 [34]: 1.1 µM
CC50 [34, 43]: 27 µM
CC50 [34, 42]: 26.9 µM
TGI ([34]; read-out: Log TGI (converted)): 10.7 µM
TGI ([34]; read-out: TGI): 11 µM
GI50 [35]: 10.7 µM
CC50 [35, 42]: > 50.1 µM
TGI ([35]; read-out: Log TGI (converted)): 26.9 µM
GI50 [36]: 12 µM
CC50 [36, 42]: > 50.1 µM
TGI ([36]; read-out: Log TGI (converted)): > 50.1 µM
GI50 [37]: 8.71 µM
LC50 (concentration giving 50% net cell death) [37]: > 50.1 µM
TGI ([37]; read-out: Log TGI (converted)): 23.4 µM
IC50 [38]: 10 µM
TGI [38]: 23 µM
CC50 [38, 43]: 46 µM
GI50 [39]: 9.77 µM
LC50 (concentration giving 50% net cell death) [39]: > 50.1 µM
TGI ([39]; read-out: Log TGI (converted)): 26.3 µM
GI50 [40]: 12 µM
CC50 [40, 42]: > 50.1 µM
TGI ([40]; read-out: Log TGI (converted)): > 50.1 µM
GI50 [41]: 10.2 µM
CC50 [41, 42]: > 50.1 µM
TGI ([41]; read-out: Log TGI (converted)): 29.5 µM
